Laboratory results reported in ChEMBL document CHEMBL1128194, “A new series of pyridinone derivatives as potent non-nucleoside human immunodeficiency virus type 1 specific reverse transcriptase inhibitors” (J Med Chem, 1995).

Tests used:
[1] = biological target: Human immunodeficiency virus type 1 reverse transcriptase (Human immunodeficiency virus 1, UniProt Q72547); assay: Inhibition of HIV-1 reverse transcriptase (RT)
In short: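 Recombinant HIV-1 RT (20–50 nM) was expressed in yeast. Assays ran 10 min at 37 °C in 50 mM Tris-HCl pH 8.0 with 5 mM MgCl2, 4 mM DTT, 80 mM KCl and BSA. Template-primer was poly(C)-oligo(dG) (5:1, 0.48 A260/mL), with 2 μM dGTP plus [3H]dGTP. Product was precipitated with cold TCA/pyrophosphate, filtered and scintillation counted. Compounds were in DMSO, with matched DMSO controls.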

CEM-SS [2] = assay: Cytotoxicity against wild type HIV-1-IIIB strain infected CEMSS cells.; type: functional; settings: Homo sapiens
In short: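 Uninfected cells were incubated with compound for 5 days. Viability was read by MTT reduction to formazan at OD540. CC50 is the concentration that halves OD540, taken from a median-effect computer analysis.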

CEM-SS [3] = assay: Specific index of IC50 and CC50 on HIV-1 IIIB wild type; type: functional
CEM-SS [4] = assay: The compound was tested for inhibition of Nevirapine resistant HIV-1 (N119) cells; type: functional, cell-based; settings: Homo sapiens
In short: (§1)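 Cells infected with 100 TCID50 virus for 30 min. Unbound virus removed by two washes, then cells cultured 5 days with a range of compound concentrations. Virus production read as particle-associated RT activity in the culture supernatant. IC50 taken from a computer-generated median effect plot of the dose–effect data.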

[5] = tested on: Human immunodeficiency virus 1; assay: Inhibition of wild type HIV-1-IIIB strain replication in CEM-SS cells; type: functional, organism-based; settings: Human immunodeficiency virus 1, CEM-SS
In short: (§2)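 Cells were infected with 100 TCID50 for 30 min and washed twice to remove unbound virus. They were then cultured 5 days with a range of compound concentrations. Virus production was quantified as particle-associated RT activity in the supernatant. IC50 was derived from a computer-generated median-effect plot of dose–effect data.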

[6] = Specific index of IC50 and CC50 on HIV-1 Nevirapine resistant strain; type: functional
CEM-SS [7] = assay: The compound was tested for inhibition of nevirapine HIV-1 resistant strain; type: functional, cell-based; settings: Homo sapiens; in short: as §1
CEM-SS [8] = assay: The compound was tested for cytotoxicity against nevirapine HIV-1 resistant strain infected CEMSS cells; type: functional; settings: Homo sapiens
CEM-SS [9] = assay: The compound was tested for inhibition of wild type HIV-1-IIIB strain; type: functional, cell-based; settings: Homo sapiens; in short: as §2

Row | Structure (SMILES) | IC50 [1] | IC50 (CEM-SS [9]) | CC50 (CEM-SS [2]) | Specific index (CEM-SS [3]) | IC50 (CEM-SS [4]) | IC50 [5] | Specific index [6] | IC50 (CEM-SS [7]) | CC50 (CEM-SS [8])
1 | Cc1cc(C)cc(Sc2c(C)cnc(O)c2[N+](=O)[O-])c1 | > 10 µM | – | > 10 µM | >83 | > 10 µM | 0.12 µM | – | – | –
2 | CCc1c(Sc2cc(C)cc(C)c2)cc(O)nc1C | 0.4 µM | – | > 10 µM | >20 | – | 0.5 µM | – | – | –
3 | Cc1cnc(O)c([N+](=O)[O-])c1Sc1nc2ccccc2o1 | – | – | 16 µM | >2 | – | 5.5 µM | – | – | –
4 | Cc1c(Sc2ccccc2)n(COCc2ccccc2)c(=O)[nH]c1=O | 0.4 µM | – | – | – | – | – | – | – | –
5 | CCc1cnc(O)c(N)c1Sc1cc(C)cc(C)c1 | – | – | > 10 µM | >1000 | – | 0.01 µM | > 1 | 6.7 µM | –
6 | Cc1cc(C)cc(Sc2c([N+](=O)[O-])c(O)nc3ccccc23)c1 | – | – | > 100 µM | >26 | – | 3.8 µM | – | > 10 µM | –
7 | CCc1c(C)nc(O)c(NC(C)=O)c1Sc1cc(C)cc(C)c1 | – | – | 80 µM | 1600 | – | 0.05 µM | > 23 | 4.3 µM | > 100 µM
8 | Cc1cc(C)cc(Sc2c(N)c(O)nc3ccccc23)c1 | – | – | > 9 µM | >36 | – | 0.25 µM | > 1.5 | 6.6 µM | 8.2 µM
9 | Cc1cnc(O)c([N+](=O)[O-])c1SC1=NCCS1 | – | – | 21.5 µM | >1 | – | 17 µM | – | – | –
10 | Cc1cnc(O)c([N+](=O)[O-])c1Sc1nc2ccccc2[nH]1 | – | – | 54.5 µM | >1 | – | 43.5 µM | – | – | –
11 | Cc1cnc(O)c([N+](=O)[O-])c1Sc1nccn1C | – | – | 68.5 µM | >1 | – | 56 µM | – | – | –
12 | CCC(=O)Nc1c(O)ncc(C)c1Sc1cc(C)cc(C)c1 | > 4 µM | – | > 100 µM | >2 | – | 41.4 µM | – | – | –
13 | Cc1cccc(Sc2c(C)c[nH]c(=O)c2N)c1 | > 4 µM | – | – | – | – | – | – | – | –
14 | CCc1c(C)nc(O)c([N+](=O)[O-])c1Sc1cc(C)cc(C)c1 | – | – | > 10 µM | >1666 | – | ~0.006 µM | > 38 | 0.26 µM | –
15 | Cc1cc(C)cc(Sc2c(C)cnc(O)c2NC(=O)Cc2ccccc2)c1 | – | – | > 10 µM | – | – | > 10 µM | – | – | –
16 | CCc1cnc(O)c([N+](=O)[O-])c1Sc1cc(C)cc(C)c1 | – | – | > 10 µM | >111 | – | ~0.09 µM | > 1 | 6.7 µM | –
17 | Cc1cnc(O)c(N)c1Sc1nc2ccccc2o1 | – | – | 7.5 µM | – | – | 8 µM | – | – | –

Row | Structure (SMILES) | IC50 [1] | IC50 (CEM-SS [9]) | CC50 (CEM-SS [2]) | Specific index (CEM-SS [3]) | IC50 (CEM-SS [4]) | IC50 [5] | Specific index [6] | IC50 (CEM-SS [7]) | CC50 (CEM-SS [8])
18 | Cc1cn([C@H]2C[C@H](N=[N+]=[N-])[C@@H](CO)O2)c(=O)[nH]c1=O [ZIDOVUDINE] | – | – | > 100 µM | – | – | – | – | – | –
19 | Cc1cc(C)cc(Sc2c(C)cnc(O)c2NC=O)c1 | – | – | > 100 µM | >15 | – | 6.6 µM | – | – | –
20 | Cc1cnc(O)c([N+](=O)[O-])c1Sc1nc2ccccc2s1 | – | – | 13.5 µM | – | – | 14.5 µM | – | – | –
21 | CC(=O)Nc1c(O)ncc(C)c1Sc1cc(C)cc(C)c1 | > 4 µM | – | > 100 µM | >1492 | – | 0.067 µM | – | > 100 µM | –
22 | CCCCCCC(=O)Nc1c(O)ncc(C)c1Sc1cc(C)cc(C)c1 | – | > 10 µM | > 10 µM | – | – | – | – | – | –
23 | Cc1cc(C)nc(Sc2c(C)cnc(O)c2[N+](=O)[O-])n1 | – | – | 19.5 µM | >1 | – | 17.5 µM | – | – | –
24 | Cc1cc(C)cc(Nc2c(C)cnc(O)c2[N+](=O)[O-])c1 | – | – | > 100 µM | >2 | – | 45 µM | – | – | –
25 | Cc1cc(C)cc(Sc2c(C)cnc(O)c2N)c1 | 0.1 µM | – | > 10 µM | >1000 | – | 0.01 µM | – | > 10 µM | –
26 | CCc1c(C)nc(O)c(N)c1Sc1cc(C)cc(C)c1 | 0.015 µM | – | > 10 µM | >714 | – | 0.014 µM | > 4 | 2.1 µM | –
27 | CCOC(=O)c1c(O)nc(C)c(CC)c1Sc1cc(C)cc(C)c1 | – | – | > 10 µM | >3333 | – | 0.003 µM | > 4.5 | 2.2 µM | –
28 | Cc1cccc(Sc2c(C)cnc(O)c2N)c1 | – | – | 78 µM | >55 | – | 1.4 µM | > 1 | 41.5 µM | 78 µM
29 | CC(C)=CCN1Cc2cc(Cl)cc3[nH]c(=S)n(c23)C[C@@H]1C | – | – | > 10 µM | – | – | > 10 µM | – | – | –
30 | Cc1cc(O)nc(Sc2c(C)cnc(O)c2[N+](=O)[O-])n1 | – | – | > 100 µM | – | – | > 100 µM | – | – | –
31 | Cc1cnc(O)c([N+](=O)[O-])c1Sc1ccccc1 | – | – | > 10 µM | – | – | > 10 µM | – | – | –
32 | CCOC(=O)Nc1c(O)ncc(C)c1Sc1cc(C)cc(C)c1 | – | – | > 100 µM | >13 | – | 7.5 µM | – | – | –
33 | Cc1cnc(O)c([N+](=O)[O-])c1Sc1ccccn1 | – | – | 28.5 µM | >1 | – | 18 µM | – | – | –

More lines, main results first:

Row | IC50 [1] | IC50 (CEM-SS [9]) | Structure (SMILES) | CC50 (CEM-SS [2]) | Specific index (CEM-SS [3]) | IC50 (CEM-SS [4]) | IC50 [5] | Specific index [6] | IC50 (CEM-SS [7]) | CC50 (CEM-SS [8])
34 | > 10 µM | – | Cc1cccc(Sc2c(C)cnc(O)c2[N+](=O)[O-])c1 | > 10 µM | – | – | – | – | – | –
35 | 0.6 µM | – | CCOC(=O)c1c(Sc2cc(C)cc(C)c2)c(CC)c(C)[nH]c1=O | – | – | – | – | – | – | –
36 | 0.03 µM | – | CCc1c(C)[nH]c(=O)c([N+](=O)[O-])c1Sc1cc(C)cc(C)c1 | – | – | – | – | – | – | –
37 | > 6 µM | – | Cc1c(Sc2ccccc2)n(COCCO)c(=O)[nH]c1=O [HEPT] | – | – | – | – | – | – | –
